Data set [1] has as its system Mycobacterium avium. Nature of the data set: Antibacterial activity against Mycobacterium avium ATCC 25921 in presence of clarithromycin by checkerboard assay. The class given is functional, organism-based. A digest of the protocol:
(§1)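 Checkerboard in 96-well plates. Antibiotic two-fold serially diluted along columns, haloperidol derivative two-fold along rows. Bacteria prepared as for the MIC determination. MICs alone and in combination used to calculate FICI. At least duplicate independent trials.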

Data set [2] has as its system Mycobacterium avium. Nature of the data set: Antibacterial activity against Mycobacterium avium ATCC 25921 in presence of spectinomycin by checkerboard assay. The class given is functional, organism-based. The method, boiled down:
as §1

Data set [3] deals with Mycobacterium tuberculosis. Nature of the data set: Antibacterial activity against Mycobacterium tuberculosis H37Ra ATCC NRS22 assessed as inhibition of bacterial growth incubated upto 3 weeks hrs by resazurin dye based double-dilution method. The class given is functional. The settings on record: H37Ra ATCC NRS22, 504 h. A digest of the protocol: (§2)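 Double-dilution broth MIC. Media: M. smegmatis, Mueller-Hinton; M. abscessus, 7H9 + 0.05% Tween80 + 0.4% glycerol; mc²6230, 7H9 + 0.05% tyloxapol, 0.5% glycerol, 10% OADC, 0.2% casamino acids, 24 µg/mL pantothenate; other mycobacteria, 7H9 + 0.05% Tween80, 0.4% glycerol, 10% ADC. Inoculum from agar set to 0.5 McFarland, then diluted 1:100.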
(Resazurin is reduced to fluorescent resorufin, in cell work by metabolically active cells.)

In another data set the target is T1, N-acetyltransferase Eis (Mycobacterium tuberculosis (strain ATCC 25618 / H37Rv), UniProt P9WFK7).
T1 sequence (P9WFK7 whole entry): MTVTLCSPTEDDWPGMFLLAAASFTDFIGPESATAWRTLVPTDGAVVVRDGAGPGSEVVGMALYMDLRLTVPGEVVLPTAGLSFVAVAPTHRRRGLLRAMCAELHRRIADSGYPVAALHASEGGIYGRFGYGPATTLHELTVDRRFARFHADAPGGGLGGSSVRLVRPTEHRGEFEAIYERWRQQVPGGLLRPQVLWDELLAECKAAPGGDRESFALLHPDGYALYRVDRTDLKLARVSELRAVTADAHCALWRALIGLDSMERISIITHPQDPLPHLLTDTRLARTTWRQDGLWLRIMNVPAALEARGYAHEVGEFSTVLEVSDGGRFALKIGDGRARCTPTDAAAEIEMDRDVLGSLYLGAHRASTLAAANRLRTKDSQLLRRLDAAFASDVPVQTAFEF
Nature of the data set: Inhibition of Mycobacterium tuberculosis Eis assessed as Eis-mediated kanamycin acetylation preincubated for 10 mins followed by substrate addition and measured for 2 to 5 mins using acetyl-CoA as substrate in presence of kanamycin by UV-Vis spectroscopy analysis. A digest of the protocol: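 Recombinant Eis (1 µM) mixed with KAN (400 µM) in 50 mM Tris-HCl pH 8.0 and preincubated 10 min with 5-fold serially diluted inhibitor (10% DMSO in buffer). Reaction started with AcCoA and DTNB (2 mM each, as added). Absorbance read every 30 s for 20 min. Initial rates (first 2-5 min) fitted to Hill plot for IC50. At least triplicate.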

Data set [4] deals with J774.A1. Nature of the data set: Cytotoxicity against mouse J774.A1 cells assessed as reduction in cell viability at 50 uM incubated for 24 hrs by resazurin assay. The class given is toxicity, cell-based. The settings on record: j774.a1, 24 h. A digest of the protocol: (§3)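 Resazurin viability assay in DMEM + 10% FBS, 1% penicillin/streptomycin, 37 °C, 5% CO₂. Seeding: HEK-293 and J774A.1 at 1×10^4 cells/mL, A549 at 5×10^3 cells/mL. After 24 h, compounds added (0.78-200 μM, 0.5% DMSO final). Resazurin added 24 h later, read after 6 h. 1% Triton X as positive control. Quadruplicate.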

The subject of data set [5] is Mycobacterium intracellulare. Nature of the data set: Antibacterial activity against Mycobacterium intracellulare ATCC 13950 in presence of clarithromycin by checkerboard assay. The class given is functional, organism-based. A digest of the protocol: as §1
Data set [6] has as its system Mycobacteroides abscessus. Nature of the data set: Antibacterial activity against Mycobacterium abscessus ATCC 19977 assessed as inhibition of bacterial growth incubated upto 3 weeks hrs by resazurin dye based double-dilution method. The class given is functional. The settings on record: ATCC 19977, 504 h. A digest of the protocol: as §2
For data set [7], the system named is Mycolicibacterium smegmatis. Nature of the data set: Antibacterial activity against Mycobacterium smegmatis mc2 155 assessed as inhibition of bacterial growth incubated upto 3 weeks hrs by resazurin dye based double-dilution method. The settings on record: mc2 155, 504 h. In kind it is functional. A digest of the protocol: as §2
The test system of data set [8] is Mycolicibacterium smegmatis. Nature of the data set: Synergistic antibacterial activity against Mycobacterium smegmatis mc2 155 assessed as fold reduction in MIC value at 8 ug/ml in presence of clarithromycin by checkerboard assay. The class given is functional. The settings on record: dose 8 µg/ml.
Data set [9] relates to Mycobacteroides abscessus. Nature of the data set: Synergistic antibacterial activity against Mycobacterium abscessus ATCC 19977 in presence of clarithromycin by checkerboard assay. The class given is functional, organism-based. A digest of the protocol: as §1
Data set [10] has as its system Mycobacterium intracellulare. Nature of the data set: Antibacterial activity against Mycobacterium intracellulare ATCC 13950 in presence of spectinomycin by checkerboard assay. The class given is functional, organism-based. The method, boiled down: as §1
For data set [11], the system named is Mycobacterium tuberculosis. Nature of the data set: Synergistic antibacterial activity against Mycobacterium tuberculosis H37Ra ATCC NRS22 in presence of spectinomycin by checkerboard assay. In kind it is functional, organism-based. A digest of the protocol: as §1
The subject of data set [12] is A549. Nature of the data set: Cytotoxicity against human A549 cells assessed as reduction in cell viability at 200 uM incubated for 24 hrs by resazurin assay. The note with it: a549, 24 h. In kind it is toxicity, cell-based. The method, boiled down: as §3
Data set [13] relates to Mycobacterium avium. Nature of the data set: Antibacterial activity against Mycobacterium avium ATCC 25921 in presence of clofazimine by checkerboard assay. In kind it is functional, organism-based. The method, boiled down: as §1
For data set [14], the system named is Mycolicibacterium smegmatis. Nature of the data set: Synergistic antibacterial activity against Mycobacterium smegmatis mc2 155 assessed as fold reduction in MIC value at 8 ug/ml in presence of spectinomycin by checkerboard assay. The class given is functional. The settings on record: dose 8 µg/ml.
For data set [15], the system named is Mycolicibacterium smegmatis. Nature of the data set: Synergistic antibacterial activity against Mycobacterium smegmatis mc2 155 assessed as fold reduction in MIC value at 8 ug/ml in presence of clofazimine by checkerboard assay. In kind it is functional, organism-based. The note with it: dose 8.0 µg/ml.
The test system of data set [16] is Mycobacterium intracellulare. Nature of the data set: Antibacterial activity against Mycobacterium intracellulare ATCC 13950 assessed as inhibition of bacterial growth incubated upto 3 weeks hrs by resazurin dye based double-dilution method. The settings on record: ATCC 13950, 504 h. The class given is functional. The method, boiled down: as §2
Data set [17] relates to Mycobacteroides abscessus. Nature of the data set: Synergistic antibacterial activity against Mycobacterium abscessus ATCC 19977 assessed as reduction in bacterial growth presence of spectinomycin by checkerboard assay. In kind it is functional, organism-based. The method, boiled down:
as §1

Data set [18] relates to Mycobacterium avium. Nature of the data set: Antibacterial activity against Mycobacterium avium ATCC 25921 assessed as inhibition of bacterial growth incubated upto 3 weeks hrs by resazurin dye based double-dilution method. In kind it is functional. The settings on record: ATCC 25921, 504 h. A digest of the protocol: as §2
The subject of data set [19] is Mycobacterium intracellulare. Nature of the data set: Antibacterial activity against Mycobacterium intracellulare ATCC 13950 in presence of clofazimine by checkerboard assay. In kind it is functional, organism-based. A digest of the protocol: as §1
The subject of another data set is HEK293. Nature of the data set: Cytotoxicity against human HEK293 cells assessed as reduction in cell viability at 200 uM incubated for 24 hrs by resazurin assay. The settings on record: hek293, 24 h. The class given is toxicity, cell-based. The method, boiled down:
as §3

Data set [20] relates to Mycobacteroides abscessus. Nature of the data set: Synergistic antibacterial activity against Mycobacterium abscessus ATCC 19977 in presence of clofazimine by checkerboard assay. In kind it is functional, organism-based. The method, boiled down: as §1
Data set [21] has as its system Mycobacterium tuberculosis. Nature of the data set: Potentiation of kanamycin-induced antibacterial activity against Mycobacterium tuberculosis K204 assessed as kanamycin MIC incubated for 1 day followed by kanamycin addition for 6 days and by Alamar blue assay. The class given is functional. The settings on record: K204, 168 h, time 7 day. A digest of the protocol: (§4)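 Mtb in 7H9 + 10% ADC, 0.05% Tween 80, 0.4% glycerol at 37 °C. Inoculum adjusted to OD600 0.2, diluted 1:25. Cells preincubated 24 h at 37 °C with compound (100 µL of 200 µM solution). KAN then added: H37Rv at 2.5 and 1.25 µg/mL; K204 at 10, 5, 2.5, 1.25 µg/mL. Incubated 6 days, AlamarBlue added, colour read at 24 and 48 h. MIC = lowest KAN with no colour change. At least twice in duplicate.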

Data set [22] relates to A549. Nature of the data set: Cytotoxicity against human A549 cells assessed as reduction in cell viability at 100 uM incubated for 24 hrs by resazurin assay. In kind it is toxicity, cell-based. The settings on record: a549, 24 h. A digest of the protocol:
as §3

Data set [23] deals with J774.A1. Nature of the data set: Cytotoxicity against mouse J774.A1 cells assessed as reduction in cell viability at 100 uM incubated for 24 hrs by resazurin assay. The class given is toxicity, cell-based. The note with it: j774.a1, 24 h. A digest of the protocol: as §3
The subject of data set [24] is Mycobacterium tuberculosis. Nature of the data set: Potentiation of kanamycin-induced antibacterial activity against Mycobacterium tuberculosis H37Rv assessed as kanamycin MIC incubated for 1 day followed by kanamycin addition for 6 days and by Alamar blue assay. In kind it is functional. The settings on record: 168 h, time 7 day. The method, boiled down: as §4

Data set [25] has as its system A549. Nature of the data set: Cytotoxicity against human A549 cells assessed as reduction in cell viability at 100 to 200 uM incubated for 24 hrs by resazurin assay. The settings on record: a549, 24 h, dose 100-200 µM. The class given is toxicity, cell-based. A digest of the protocol: as §3

Each structure is given as a SMILES string. In brackets after ≈: the same amount, converted by molar mass. Activity calls are given as the source filed them. A value given as a limit tells only on which side of the number the result lay.

Regarding `O=C(CCCN1CCC(O)(c2ccc(Cl)cc2)CC1)c1ccc(Cl)cc1` [CHLOROHALOPERIDOL], the outcome (in the data set with Mycobacterium avium [1]; with Mycobacterium avium [2]; in data set [5]; in data set [9]; in data set [10]; in data set [11]) was Active. In addition, the result (in the data set on Mycobacterium avium [13]; in [15]; in data set [17]; in data set [19]; in [20]) was Active. The minimum inhibitory concentration (MIC) – broadly, the smallest concentration in the dilution series that meets the test's criterion for growth inhibition – in data set [3] is 15.6 µM (≈ 6.12 µg/mL); in data set [6], greater than 62.5 µM; in data set [7] it was greater than 62.5 µM; in [16] it was greater than 62.5 µM; in the data set with Mycobacterium avium [18] it was 62.5 µM (≈ 24.5 µg/mL). For the same compound, at N-acetyltransferase Eis, the concentration for half-maximal inhibition (IC50) (usually the midpoint of a concentration-inhibition curve) came out at 5.1 µM. In addition, the Activity result with J774.A1 [4] is given as “Toxic”; in the data set on A549 [12], “Non-Toxic”; with HEK293, “Non-Toxic”. Moreover, the “fold change (FC)” value in [8] was determined as 4; in data set [14] it was 16.
Turning to `COc1ccc(C(=O)CCCN2CCC(O)(c3ccc(Cl)cc3)CC2)cc1`, the minimum inhibitory concentration (MIC) is 62.5 µM (≈ 24.2 µg/mL) in data set [3]; greater than 10 µg/mL in data set [21]; greater than 62.5 µM in data set [6]; greater than 62.5 µM in data set [7]; no more than 1.25 µg/mL in [24]; greater than 62.5 µM in data set [16]. For the same compound, the minimum inhibitory concentration (MIC) in the data set on Mycobacterium avium [18] is greater than 62.5 µM. Also, the IC50 at N-acetyltransferase Eis was 40 µM. Moreover, the Activity is recorded as 78% in the data set on A549 [22] and “Toxic” in the data set with J774.A1 [23].
Take `O=C(CCCN1CCC(O)(c2ccc(Cl)cc2)CC1)c1ccc(Br)cc1`: the MIC is 31.3 µM (≈ 13.7 µg/mL) in [3]; greater than 10 µg/mL in [21]; greater than 62.5 µM in data set [6]; greater than 62.5 µM in [7]; no more than 1.25 µg/mL in data set [24]; greater than 62.5 µM in data set [16]. The minimal inhibitory concentration (MIC) with Mycobacterium avium [18] is greater than 62.5 µM. Moreover, the IC50 at N-acetyltransferase Eis is greater than 200 µM. The Activity is given as 100% in the data set on J774.A1 [23], 70% with A549 [25] and “Non-Toxic” in the data set with HEK293.

The values are drawn from ChEMBL document CHEMBL5107950, “Structure-based design of haloperidol analogues as inhibitors of acetyltransferase Eis from Mycobacterium tuberculosis to overcome kanamycin resistance” (RSC Med Chem, 2021).
